# TAAR1 antag = antagonists of human TAAR1; Q96RJ0; CHO RD-HGA16 TAAR1, Fluo-8 calcium fluorescence, antagonist; inhibition, % at 3 µM; 1.5% of 360,000 active; AID 624466;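 active means inhibition above a per-plate cutoff, the mean inhibition of test compounds on that plate plus 3 SD, cut at about 49% in these data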
# Target sequence (Q96RJ0 whole entry, looked up): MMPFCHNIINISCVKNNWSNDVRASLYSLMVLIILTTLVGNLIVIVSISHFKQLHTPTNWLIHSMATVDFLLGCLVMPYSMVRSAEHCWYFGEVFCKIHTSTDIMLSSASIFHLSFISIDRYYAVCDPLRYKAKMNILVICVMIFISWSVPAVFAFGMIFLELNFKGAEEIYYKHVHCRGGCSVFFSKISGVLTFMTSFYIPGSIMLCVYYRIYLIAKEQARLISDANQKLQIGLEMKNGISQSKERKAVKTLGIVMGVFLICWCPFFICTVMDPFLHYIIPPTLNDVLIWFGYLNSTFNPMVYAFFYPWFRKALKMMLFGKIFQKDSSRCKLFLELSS
#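 Material: RD-HGA16 CHO cells with stable hTAAR1 and Gα16; Dosing: single nominal final test compound concentration of 3 µM; Schedule: seeding 17-24 h prior, 75-min 37 °C, 30-min RT dye loading; Detection: kinetic Fluo-8 calcium fluorescence measurement; Measure: % inhibition from peak post-agonist over basal fluorescence ratio; Benchmarks: vehicle and agonist controls.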
# TAAR1 ag = agonists of human TAAR1; activation, % at 3 µM; 0.99% of 360,000 active; Q96RJ0; CHO RD-HGA16 TAAR1, Fluo-8 calcium fluorescence; vehicle wells 0%, saturating PEA agonist 100%;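 active means activation above the mean activation of all test compounds in the run plus 3 SD, cut at about 38% in these data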
#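 test system = CHO RD-HGA16 cells carrying human TAAR1 plus Gα16 | schedule = 17-24 h seeding, 75 min 37 °C dye, 30 min RT | compound dosing = 3 µM single concentration | control set = DMSO and PEA EC100 | replicates = n 1 | signal = Fluo-8 fluorescence, 5 s baseline then 140 s kinetic read | measure = percent activation vs PEA EC100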
# CHRM1 antagonist = human CHRM1 antagonism | inhibition, % at 3 µM | P11229 | 1.3% of 360,000 active | CHO-K1 hM1, Fluo-8 calcium fluorescence, ACh EC80 antagonist;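 active means percent inhibition above its own plate's cutoff, namely the mean of that plate's compound wells plus 3 SD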;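 further: peak over basal fluorescence ratio during 140 s after agonist addition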
# HTR2A ag = agonists of mouse serotonin 5-HT2A receptor (HTR2A); P35363; CHO-K1 mHTR2A beta-arrestin complementation, luminescence; percent of 30 µM serotonin response; activation, % at 7.6 µM; 0.66% of 360,000 active; AID 624169;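 active means activation above a run cutoff, the mean activation of all tested compounds plus 3 SD, cut at about 14% in these data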
# CHRM1 PAM = human CHRM1 positive allosteric modulation. CHO-K1 hM1, Fluo-8 calcium fluorescence, ACh EC20; 0% = ACh EC20, 100% = maximal ACh. activation, % at 3 µM. P11229. 0.088% of 360,000 active. AID 588819; in the data active means activation above about 19%, passing the limit was not always enough
# CHRM1 agonist = agonists of human M1 muscarinic receptor | P11229 | CHO-K1 hM1, Fluo-8 calcium fluorescence, agonist mode; 0% DMSO, 100% acetylcholine EC100 | activation, % at 3 µM | 0.33% of 360,000 active;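 active means activation above the run's mean compound activation plus 3 SD, cut at about 16% in these data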;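 further: peak over basal fluorescence ratio within a 140 s kinetic read after compound addition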
# TAAR1 nonsel count = counter-screen for TAAR1 antagonists: nonselective antagonists | inhibition, % at 3 µM | shares compounds with TAAR1 antag | counterscreen cell line, calcium fluorescence, antagonist mode | 77% of 2,400 active; in the data active means inhibition above about 22%;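 further: CHO-Ga16 host cells stimulated with ATP at an EC80 level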
# TAAR1 antag conf = confirmation of human TAAR1 antagonists | shares compounds with TAAR1 antag | TAAR1-expressing cells, fluorescence antagonist read-out | inhibition, % at 3 µM | 40% of 2,400 active; in the data active means inhibition above about 49%;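 further: CHO-Ga16 host cells challenged with agonist PEA near its EC80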
# Ga16 ag counter = nonselective Ga16 agonist in TAAR1 antagonist counter-screen; 18% of 2,400 active; activation, % at 3 µM; AID 651953; Ga16-expressing cells, calcium fluorescence, agonist counterscreen; shares compounds with TAAR1 antag; in the data active means activation above about 12%
# TAAR1 ag count = TAAR1 agonism, antagonist counter-screen. activation, % at 3 µM. shares compounds with TAAR1 antag. 2% of 2,400 active. hTAAR1 cell line, fluorescence activation, agonist mode; in the data active means activation above about 37%;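 further: CHO cells stably expressing TAAR1 with calcium dye readout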
# Numbers stand for hits; i = inactive; nt = no result shown. The list is not random: actives were taken first. Their share in the collection is about 3.9%.
SMILES,TAAR1 antag,TAAR1 ag,CHRM1 antagonist,HTR2A ag,CHRM1 PAM,CHRM1 agonist,TAAR1 nonsel count,TAAR1 antag conf,Ga16 ag counter,TAAR1 ag count
O=C1CC(=O)C(n2cncn2)C(c2cccc(Cl)c2)C1 (configuration not stated),i,i,i,i,i,i,nt,nt,nt,nt
COc1ccc(C(=O)N/C(=C\c2cn(S(=O)(=O)N(C)C)c3ccccc23)C(=O)N2CCOCC2)cc1,i,i,i,i,i,i,nt,nt,nt,nt
O=C(c1cc(-c2ccncc2)nc2ccccc12)N1CCN(c2ncccn2)CC1,i,i,i,i,i,i,nt,nt,nt,nt
COc1ccc(-n2c(=O)c(CCC(=O)N3CCC(C)CC3)nc3ccccc32)cc1,i,i,i,i,i,i,nt,nt,nt,nt
Cc1ccc(N2CC(NC(=O)C3CC3)CC2=O)cc1 (configuration not stated),i,i,i,i,i,i,nt,nt,nt,nt
COc1cc(NC(=O)COc2ccccc2Cl)ccc1NC(=O)c1cccs1,57,i,i,i,i,i,24,i,i,i
C#CCN1C(=O)[C@]2(OC[C@@H]3Cc4ccccc4[C@@H]3C=C2C)c2ccccc21,i,i,nt,nt,nt,nt,nt,nt,nt,nt
COc1ccccc1NC(=O)Nc1nc(CC(=O)NCc2c(F)cccc2F)cs1,58,i,i,i,i,i,29,i,i,i
COc1ccc(-c2csc(NC(=O)c3cccc(N4C(=O)CCC4=O)c3)n2)cc1OC,65.1,i,i,i,i,i,i,i,i,i
O=C(COc1cccc(NC(=O)c2cccc([N+](=O)[O-])c2)c1)c1ccc(F)cc1,78,i,i,i,i,i,38,58,12,i
O=C(CNC(=O)c1ccc(Br)o1)NCc1ccccc1Cl,i,i,i,i,i,i,nt,nt,nt,nt
O=C1Nc2ccccc2-c2nnnn2C1N1CCCCC1 (configuration not stated),i,i,nt,i,nt,nt,nt,nt,nt,nt
COC(=O)C1=C(C)N(C)C(=NCc2cc(OC)c(OC)c(OC)c2)NC1c1cccc(C(F)(F)F)c1 (configuration not stated),i,i,nt,nt,nt,nt,nt,nt,nt,nt
CN(Cc1ccccc1)c1nc2c(c(=O)n(C)c(=O)n2C)n1CCCc1ccccc1,49.4,i,33.8,i,i,i,27.4,52.0,17.3,39.5
Cc1ccc(/C=C2\SC(=S)N(CCC(=O)NNC(=O)c3ccc(O)cc3)C2=O)cc1,i,i,i,i,i,i,nt,nt,nt,nt
c1ccc(COc2cccc(-c3cc4nc(NCCOc5ccccc5)ccn4n3)c2)cc1,i,i,i,i,i,i,nt,nt,nt,nt
COc1ccc(C(=O)Nc2cc(C(=O)c3ccccc3)c(C)oc2=O)cc1,i,i,i,i,i,i,nt,nt,nt,nt
CN(CC(=O)Nc1ccccc1Br)C(=O)c1cc(S(=O)(=O)N(C)C)ccc1N1CCCC1,i,i,i,i,i,i,nt,nt,nt,nt
O=C(COc1ccccc1Cl)Nc1nc(-c2ccncc2)cs1,64,i,i,i,i,i,43,58,13,i
OC1(c2ccc(Cl)cc2)CCN(Cc2cn[nH]c2-c2ccccc2)CC1,i,i,i,i,i,i,nt,nt,nt,nt
COc1ccc(-c2ccc(SCC(=O)Nc3cccc(C(C)=O)c3)nn2)cc1OC,53,i,i,i,i,i,24,i,i,i
COc1ccc(O)c(/C=N/NC(=S)NCCc2ccccc2)c1,54,i,i,i,i,i,27,57,15,44
Cc1nnc(NC(=O)CSc2nc(N)c(NC(=O)c3cccs3)c(=O)[nH]2)s1,i,i,i,i,i,i,nt,nt,nt,nt
NC(=O)c1cccc(-c2coc3c(C(=O)NCCc4ccccc4)cccc23)c1,64,i,i,i,i,i,36,i,i,i
O=C(Nc1cc(-c2nc3ncccc3o2)ccc1Cl)c1cccs1,60,i,i,i,i,i,i,i,i,i
SMILES,TAAR1 antag,TAAR1 ag,CHRM1 antagonist,HTR2A ag,CHRM1 PAM,CHRM1 agonist,TAAR1 nonsel count,TAAR1 antag conf,Ga16 ag counter,TAAR1 ag count
COc1ccc(CNC(=O)C(c2ccc(C)o2)N(Cc2cccs2)C(=O)Cc2cccs2)cc1 (configuration not stated),87,i,40,i,i,i,42,68,i,i
Cc1ccc(-c2nn(-c3cccc(F)c3)cc2CNCc2cccnc2)o1,66,i,i,i,i,i,31,i,i,i
Cc1ccc(C(=O)Nc2ccccc2C(=O)N2CCCCCC2)cc1,i,i,i,i,i,i,nt,nt,nt,nt
COc1ccc(CCn2c(C)cc3c(c2=O)C(c2ccc4c(c2)OCO4)C(C#N)=C(N)O3)cc1OC (configuration not stated),53,i,i,i,i,i,29,i,i,i
Cc1sc2ncnc(N3CCC(C(=O)NNC(=O)COc4ccc(Cl)cc4)CC3)c2c1C,70.2,i,i,i,i,i,38.0,i,11.6,i
Cc1sc2ncnc(N3CCC(C(=O)NNC(=O)COc4ccc(Br)cc4)CC3)c2c1C,75.9,i,i,i,i,i,42.1,53.2,11.6,i
COc1ccccc1N(Cc1ccccc1)S(=O)(=O)c1cccc(C(=O)Nc2ccc(C(C)=O)cc2)c1,i,i,i,i,i,i,nt,nt,nt,nt
O=C(CCC(=O)Nc1nnc(C2CCCCC2)s1)NCc1ccccc1,i,i,i,i,i,i,nt,nt,nt,nt
Cc1cccc(NC(=O)CCS(=O)(=O)c2ccc3c(c2)NC(=O)CS3)n1,i,i,i,i,i,i,nt,nt,nt,nt
CN(C)c1ccc(C#Cc2ccc3cc(CCO)oc(=O)c3c2)cc1,nt,nt,i,i,i,i,nt,nt,nt,nt
O=C(c1cc(-c2cccnc2)nc2ccc(Br)cc12)N1CCN(c2ncccn2)CC1,51.0,i,i,i,i,i,33.8,56.5,i,i
CC(=O)N1c2ccc(S(=O)(=O)N(C)c3cc(C)ccc3C)cc2CC1C (configuration not stated),i,i,i,i,i,i,nt,nt,nt,nt
C[C@@H]1CN([C@H](C)CO)S(=O)(=O)c2ccc(Br)cc2O[C@H]1CN(C)S(C)(=O)=O,i,i,i,i,i,i,nt,nt,nt,nt

# High-throughput results: PubChem BioAssay, The Scripps Research Institute Molecular Screening Center
